Active and inactive are the calls of the source. The calls are words filed in the database; no cut-off is given here. Non-standard residues stand in square brackets, D forms with d. Residues, ends and D or L forms follow the SMILES beside them. hPhe = N[C@@H](CCc1ccccc1)C(=O)O
Key:
Splenocyte [1] = test: Immunosuppressive activity against sheep erythrocytes-induced humoral immune response in CBA mouse splenocyte assessed as inhibition antibody forming cells at 100 ug/ml after 4 days; assay type: functional; design: scale not given: the % may be the effect or the level left
How it was run: (§1)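 Donor CBA mice (12-week-old, both sexes) sensitized with 0.2 ml of 1% SRBC suspension; spleens harvested four days later, erythrocytes lysed with 0.83% ammonium chloride. Splenocytes (5 ×10⁶/ml/well) cultured with SRBC (0.1 ml of 0.005% suspension) plus peptides (DMSO, then medium). After four days, antibody-forming cells counted; mean AFC numbers from quadruplicate wells ± SE.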

T-cell = test: Immunosuppressive effect on CBA mouse T cells assessed as inhibition of mitogen-induced proliferation at 100 ug/ml after 3 days by MTT assay; assay type: functional, cell-based
[2] = Toxicity in mouse WEHI164 clone 13 cells at 100 ug/ml after 24 hrs by MTT assay; settings: wehi-164, 24 h
How it was run: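 WEHI 164.13 cells exposed 24 h to peptides (DMSO then culture medium) or DMSO control solutions. Viability measured by MTT colorimetric method and expressed as percentage of OD relative to matching solvent dilutions (taken as 100%). Student's t-test for statistics.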

B = test: Immunosuppressive effect on CBA mouse B cells assessed as inhibition of mitogen-induced proliferation after 3 days by MTT assay; assay type: functional, cell-based
Splenocyte [3] = test: Immunosuppressive activity against sheep erythrocytes-induced humoral immune response in CBA mouse splenocyte assessed as inhibition antibody forming cells after 4 days; assay type: functional, cell-based; how it was run: as §1

Compound | Activity (Splenocyte [1]) | Activity (T-cell) | Activity [2] | Activity (B) | Activity (Splenocyte [3])
CC[C@H](C)[C@@H]1NC(=O)[C@H](CC(C)C)NC(=O)[C@H](Cc2ccccc2)NC(=O)[C@H](CCc2ccccc2)NC(=O)[C@@H]2CCCN2C(=O)[C@@H]2CCCN2C(=O)[C@H](C(C)C)NC(=O)[C@H](CC(C)C)NC(=O)[C@H]([C@@H](C)CC)NC1=O (cyclo(FLIILVPP[hPhe])) | 94.5% | Active |  |  | 
CC[C@H](C)[C@@H]1NC(=O)[C@H](CC(C)C)NC(=O)[C@H](CCc2ccccc2)NC(=O)[C@H](Cc2ccccc2)NC(=O)[C@@H]2CCCN2C(=O)[C@@H]2CCCN2C(=O)[C@H](C(C)C)NC(=O)[C@H](CC(C)C)NC(=O)[C@H]([C@@H](C)CC)NC1=O (cyclo(F[hPhe]LIILVPP)) | 92% |  | 47.19% | Active | 
CC[C@H](C)[C@@H]1NC(=O)[C@H](CC(C)C)NC(=O)[C@H](CCc2ccccc2)NC(=O)[C@H](CCc2ccccc2)NC(=O)[C@@H]2CCCN2C(=O)[C@@H]2CCCN2C(=O)[C@H](C(C)C)NC(=O)[C@H](CC(C)C)NC(=O)[C@H]([C@@H](C)CC)NC1=O (cyclo(IILVPP[hPhe][hPhe]L)) |  |  |  | Active | Active

Reference: ChEMBL document CHEMBL1153776, “Synthesis and immunosuppressive activity of cyclolinopeptide A analogues containing homophenylalanine” (Eur J Med Chem, 2009)
